From ChEMBL document CHEMBL1144664, “Design, synthesis, and SAR of new pyrrole-oxindole progesterone receptor modulators leading to 5-(7-fluoro-3,3-dimethyl-2-oxo-2,3-dihydro-1H-indol-5-yl)-1-methyl-1H-pyrrole-2-carbonitrile (WAY-255348)” (J Med Chem, 2008)
Calls of active or inactive are those of the source. The calls are words filed in the database; no cut-off is given here.

What was measured:
Rattus norvegicus [1] = organism: Rattus norvegicus; experiment: Antagonist activity in rat uterus assessed as progesterone-induced decidualization response in stromal cells; assay type: functional
How it was run: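 Female rat decidualization model: compound given orally in 0.5% methyl cellulose/2% Tween 80 to antagonize the progesterone-induced decidual response of uterine stromal cells. ED50 reported.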

[2] = molecular target: T1, Glucocorticoid receptor (Homo sapiens) (UniProt P04150); experiment: Antagonist activity at human GR ligand binding domain expressed in african green monkey COS7 cells in presence of Dexamethasone by Gal4 hybrid assay; assay type: cell-based; details: COS-7
T1 sequence (whole entry): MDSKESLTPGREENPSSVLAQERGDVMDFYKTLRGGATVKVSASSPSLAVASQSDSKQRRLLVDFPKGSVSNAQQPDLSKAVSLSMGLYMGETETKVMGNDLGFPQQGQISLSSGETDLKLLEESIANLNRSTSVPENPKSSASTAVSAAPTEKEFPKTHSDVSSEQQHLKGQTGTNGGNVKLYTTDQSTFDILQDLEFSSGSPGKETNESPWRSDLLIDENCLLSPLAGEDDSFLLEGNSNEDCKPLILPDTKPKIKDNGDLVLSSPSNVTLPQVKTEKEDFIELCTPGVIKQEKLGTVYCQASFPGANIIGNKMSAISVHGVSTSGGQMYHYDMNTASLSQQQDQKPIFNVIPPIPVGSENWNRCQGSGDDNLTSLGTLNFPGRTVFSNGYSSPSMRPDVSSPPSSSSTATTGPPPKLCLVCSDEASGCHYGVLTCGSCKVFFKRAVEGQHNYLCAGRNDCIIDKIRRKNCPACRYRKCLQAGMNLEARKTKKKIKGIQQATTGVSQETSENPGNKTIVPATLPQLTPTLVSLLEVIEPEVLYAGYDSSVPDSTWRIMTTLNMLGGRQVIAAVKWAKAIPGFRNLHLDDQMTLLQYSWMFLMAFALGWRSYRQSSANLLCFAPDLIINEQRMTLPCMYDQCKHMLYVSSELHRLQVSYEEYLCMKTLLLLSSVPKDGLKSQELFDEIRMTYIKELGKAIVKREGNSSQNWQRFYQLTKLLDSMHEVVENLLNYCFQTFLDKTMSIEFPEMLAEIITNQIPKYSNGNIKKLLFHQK

Rattus norvegicus [3] = experiment: Drug level in Sprague-Dawley rat at 1 mg/kg, iv; assay type: ADME, organism-based; design: dose 1 mg/kg, route intravenous; details: in vivo
How it was run: (§1)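 Female Sprague–Dawley rats dosed as 1-in-4 cassette or discrete studies. iv in DMSO/PEG200 20:80; po in aqueous 2% Tween 80/0.5% methyl cellulose. Parameters reported: C0, Cmax, t1/2, plasma clearance, Vss, AUC0-inf and %F.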

[4] = Stability in rat liver microsome assessed as half life; assay type: ADME; details: liver microsomes
How it was run: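 Female rat, cynomolgus monkey and human liver microsome stability; half-life (min) reported.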

Rhesus monkey [5] = experiment: Effect on endometrium thickness of rhesus monkey; assay type: functional, Macaca mulatta
How it was run: (§2)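 Adult female rhesus macaques (n=3) with regular cycles dosed 10 mg/(kg·day) po in 2% Tween 80/0.5% methylcellulose with cherry flavoring for 28 days from cycle day 2. Serum estradiol and progesterone measured every 3 days. Necropsy on day 28. Uterine weights are of half the uterus; KI-67 and mitotic indices counted per 1000 cells. Values given as mean ± SE.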

Cynomolgus monkey [6] = experiment: Induction of early menses in cynomolgus monkey at 5 mg/kg, po; assay type: organism-based, Macaca fascicularis; design: dose 5 mg/kg, route oral; details: in vivo
Rhesus monkey [7] = experiment: Effect on endometrium weight of rhesus monkey; assay type: functional, Macaca mulatta; how it was run: as §2
Cynomolgus monkey [8] = experiment: Inhibition of ovulation in cynomolgus monkey assessed as luteal phase progesterone surge at 3 mg/kg; assay type: functional; details: Macaca fascicularis
How it was run: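 Normally cycling cynomolgus monkeys dosed orally, daily at 1, 3 or 10 mg/kg (n=4–6) or vehicle (n=2), in 2% Tween 80/0.5% methylcellulose for 30 days from cycle day 2. Serum sampled three times weekly; progesterone measured by radioimmunoassay to detect a luteal-phase rise as the sign of ovulation.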

Rhesus monkey [9] = experiment: Effect on functionalis KI67 assessed as number of KI67 labeled cells of rhesus monkey; assay type: functional, Macaca mulatta; how it was run: as §2
[10] = Volume of distribution at steady state in Sprague-Dawley rat at 0.5 mg/kg, iv; assay type: ADME, organism-based; design: dose 0.5 mg/kg, route intravenous; details: in vivo, read-out: Vdss; how it was run: as §1
Progesterone receptor = molecular target: T2, Progesterone receptor (Homo sapiens, UniProt P06401); experiment: Antagonist activity at human PR expressed in human T47D cells assessed as inhibition of progesterone induced alkaline phosphatase; assay type: functional, cell-based
T2 sequence (P06401 whole entry): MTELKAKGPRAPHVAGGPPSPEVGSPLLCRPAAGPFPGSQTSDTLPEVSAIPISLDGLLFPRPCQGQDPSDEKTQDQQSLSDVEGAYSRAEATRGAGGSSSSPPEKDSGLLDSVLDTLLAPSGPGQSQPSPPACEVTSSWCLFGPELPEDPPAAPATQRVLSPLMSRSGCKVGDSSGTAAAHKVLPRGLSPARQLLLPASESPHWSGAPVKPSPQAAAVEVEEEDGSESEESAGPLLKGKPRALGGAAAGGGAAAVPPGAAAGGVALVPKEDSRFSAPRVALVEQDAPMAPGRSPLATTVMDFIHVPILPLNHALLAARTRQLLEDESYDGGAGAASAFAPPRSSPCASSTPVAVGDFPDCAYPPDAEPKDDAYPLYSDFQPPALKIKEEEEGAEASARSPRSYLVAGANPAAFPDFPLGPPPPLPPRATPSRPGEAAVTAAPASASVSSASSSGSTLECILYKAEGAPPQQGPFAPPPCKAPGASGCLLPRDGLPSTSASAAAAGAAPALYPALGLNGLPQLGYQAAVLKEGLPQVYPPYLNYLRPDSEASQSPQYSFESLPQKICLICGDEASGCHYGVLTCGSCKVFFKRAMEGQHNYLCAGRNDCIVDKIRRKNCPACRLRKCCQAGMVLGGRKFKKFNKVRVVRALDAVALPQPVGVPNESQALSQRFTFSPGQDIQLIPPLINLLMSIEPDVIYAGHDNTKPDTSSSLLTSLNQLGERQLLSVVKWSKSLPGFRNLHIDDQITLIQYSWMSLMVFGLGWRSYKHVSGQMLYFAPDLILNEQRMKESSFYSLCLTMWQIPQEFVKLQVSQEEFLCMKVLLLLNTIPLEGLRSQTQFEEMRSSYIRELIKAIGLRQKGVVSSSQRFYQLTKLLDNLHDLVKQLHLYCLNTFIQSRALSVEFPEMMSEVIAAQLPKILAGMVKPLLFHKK

[11] = Half life in Sprague-Dawley rat at 1 mg/kg, iv; assay type: ADME, organism-based; design: dose 1 mg/kg, route intravenous; details: in vivo; how it was run: as §1

Cn1c(C#N)ccc1-c1cc(F)c2c(c1)C(C)(C)C(=O)N2
ED50 (Rattus norvegicus [1]): 0.3 mg/kg
Activity [2]: inactive
Drug uptake (Rattus norvegicus [3]): 528 ng/mL
half-life [4]: 0.433 h
Activity (Rhesus monkey [5]): 2.2 mm
Activity (Cynomolgus monkey [6]): 75%
Activity (Rhesus monkey [7]): 60 mg
ED50 (Cynomolgus monkey [8]): 1.6 mg/kg
Activity (Rhesus monkey [9]): 105
Vd [10]: 2.9 L/kg
IC50 (Progesterone receptor): 5 nM
half-life [11]: 9.4 h
